Laboratory results taken from article PMC3880631 (Journal of medicinal chemistry, 2013).

Key:
[1] = molecular target: HIV-1 RT DNA-dependent DNA polymerase activity (Human immunodeficiency virus type 1 group M subtype B, UniProt P03366); test: DNA-dependent DNA polymerase assay; type: biochemical; conditions: read-out: inhibition of DNA-dependent DNA polymerase activity
HIV-1RF isolate = test: in vitro; type: cell-based
[2] = test system: selectively-mutated p51 thumb α-helix I variants (Lys275 – Arg286) of HIV-1 RT; type: biochemical; conditions: Supplementary Table S1
Procedure, shortened: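 Reconstituted p66/p51 RT with p51 thumb mutations (150 - 800 ng), pre-mixed with test compound in DMSO; 18-nt 3′-fluorescein RNA/5′-dabsyl DNA hybrid (250 nM final) added to start. […] Triplicates.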

| SMILES | inhibition at 50 µM [1] | also measured |
| --- | --- | --- |
| O=c1[nH]c(-c2ccc(O)c(O)c2)nc2sc3c(c12)CCCCCC3 [Compound 30] | > 60% |  |
| CCCc1c(C)sc2nc(-c3ccc(O)c(O)c3)[nH]c(=O)c12 [Compound 24] |  | selectivity ratio (HIV-1RF isolate; human, sr, selectivity ratio, i.e., CC50/EC50, CC50/EC50): ~6 |
| Cc1sc2nc(-c3ccc(O)c(O)c3)[nH]c(=O)c2c1C [Compound 9] |  | sensitivity of the entire panel of p51 thumb α-helix I variants [2]: uniformly sensitive |
| CCCCc1c(C)sc2nc(-c3ccc(O)c(O)c3)[nH]c(=O)c12 [Compound 25] | > 60% |  |
| O=c1[nH]c(-c2ccc(O)c(O)c2)nc2sc3c(c12)CCCC3 [Compound 28] | > 60% | protection from HIV infection (HIV-1RF isolate; HIV-1RF in CEM-SS cells): failed to elicit protection from HIV infection |
